The record followed here is ChEMBL document CHEMBL4177720, “Towards smart biocide-free anti-biofilm strategies: Click-based synthesis of cinnamide analogues as anti-biofilm compounds against marine bacteria” (Bioorg Med Chem Lett, 2018).

Broadly, the EC50 is the concentration that produces a half-maximal response.

Series [1] has as its system Paracoccus sp. As to the kind of experiment: Anti-biofilm activity against Paracoccus sp. 4M6 assessed as inhibition of bacterial adhesion incubated for 15 hrs at 20 degC by Syto 61 dye based fluorimetric assay. It is filed as functional. The settings on record: Paracoccus sp. (in: a-proteobacteria), 4M6, 15 h. In outline:
(§1)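 Cells were grown in VNSS at 20°C to stationary phase, centrifuged, and resuspended in artificial sea water (ASW) to OD600 0.2-0.4. Suspension (100 µL) plus 100 µL diluted compound, in triplicate, with ASW-only adhesion control, was held 15 h at 20°C. After three 36 g/L NaCl washes, adhered cells were stained 10 min at room temperature with 40 µmol/L Syto 61. Fluorescence read at ex 615/em 670 nm; EC50 from dose-response fit.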

The test system of series [2] is Pseudoalteromonas ulvae. As to the kind of experiment: Anti-biofilm activity against Pseudoalteromonas ulvae TC14 assessed as inhibition of bacterial adhesion incubated for 15 hrs at 20 degC by Syto 61 dye based fluorimetric assay. Format: functional, organism-based. To be noted: TC14, 15 h. In outline:
as §1

Series [3] relates to Pseudoalteromonas lipolytica. As to the kind of experiment: Anti-biofilm activity against Pseudoalteromonas lipolytica TC8 assessed as inhibition of bacterial adhesion incubated for 15 hrs at 20 degC by Syto 61 dye based fluorimetric assay. Format: functional, organism-based. To be noted: TC8, 15 h. In outline:
as §1

The subject of series [4] is Pseudoalteromonas ulvae. As to the kind of experiment: Effect on cell viability of Pseudoalteromonas ulvae TC14 at 100 uM measured every hr during 6 hrs by resazurin based assay. Format: organism-based. An outline of the steps: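 Exponential-phase cells (VNSS, 20°C, 120 rpm) were resuspended in VNSS to OD600 0.1. 20 µL inoculated into 180 µL compound in VNSS, triplicate, at 100 µM, with solvent and medium controls. OD600 was read hourly for 6 h. Resazurin (50 µM) was then added, and fluorescence after 2 h gave percent viability versus untreated.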
For orientation: The colour change of resazurin is a common sign of viable cells or microbes.

Series [5] relates to Pseudoalteromonas ulvae. As to the kind of experiment: Effect on cell growth of Pseudoalteromonas ulvae TC14 at 100 uM measured every hr during 6 hrs by turbidity (OD600) measurement.

Molecules are shown by their SMILES.

Consider `COc1cccc(-n2cc(C(=O)NCCc3ccc(O)cc3)nn2)c1`, for which the EC50 was above 300 µM in series [1], 204 µM in series [2] and 276 µM in series [3].

For the molecule `COc1ccc(CCNC(=O)c2cn(-c3ccc(OC)cc3)nn2)cc1`, the Activity result in series [4] and in series [5] was “Non-Toxic” throughout. Moreover, the EC50 was 260 µM in series [1], 11.3 µM in series [2] and above 300 µM in series [3].

As to `COc1ccc(CCNC(=O)c2cn(-c3cccc(OC)c3)nn2)cc1`, the Activity result in series [4] and in series [5] was “Non-Toxic” each time. The values for the EC50 in series [1], in series [2] and in series [3] were 216 µM, 11.4 µM and above 300 µM, respectively.

On to `COc1ccc(-n2cc(C(=O)NCCc3cccc(OC)c3)nn2)cc1`, for which the Activity result in series [5] was “Non-Toxic”. The EC50 in series [1] came to 214 µM; in series [2], 52.3 µM; in series [3] it was 142 µM.

Turning to `COc1ccc(-n2cc(C(=O)NCCc3ccc(OC)c(OC)c3)nn2)cc1`, the Activity entry in series [4] and in series [5] was “Non-Toxic” in each case. Also, the EC50 in series [1] was 162 µM; in series [2], 54.6 µM; in series [3], above 300 µM.

Take `COc1cccc(-n2cc(C(=O)NCCc3ccc(OC)c(OC)c3)nn2)c1`: the figures for the EC50 in series [1], in series [2] and in series [3] were 154 µM, 73.7 µM and above 300 µM, respectively.

Turning to `COc1cccc(CCNC(=O)c2cn(-c3cccc(OC)c3)nn2)c1`, the concentration giving a half-maximal response (EC50) was 226 µM in series [1], 80.6 µM in series [2] and above 300 µM in series [3].

Consider `COc1ccc(-n2cc(C(=O)NCCc3ccc(O)cc3)nn2)cc1`, for which the EC50 in series [1] is 220 µM; in series [2], 115 µM; in series [3], above 300 µM.

On to `CC1(C)S[C@@H]2[C@H](NC(=O)[C@H](N)c3ccccc3)C(=O)N2[C@H]1C(=O)O` [AMPICILLIN], for which the Activity result in series [4] is on record as “Toxic”.

Turning to `O=C(/C=C/c1ccc(O)cc1)NCCc1ccc(O)cc1` [N-P-COUMAROYL TYRAMINE], the EC50 is above 300 µM in series [1], 75.5 µM in series [2] and above 300 µM in series [3].
